The values that follow come from ChEMBL document CHEMBL3272290, “Contragestational agents. 1. Steroidal O-aryloximes” (J Med Chem, 1977).

Holding throughout (format): functional
Parameters in all cases: scale not given: the % may be the effect or the level left

Experiment [1] has as its system Rattus norvegicus. Put plainly: Antifertility activity in Wistar rat assessed as inhibition of preimplantive gestation by measuring resorptions at 40 mg/kg, po administered in days 9 to 12 of pregnancy measured on day 21. The method in brief:
(§1)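 Groups of five pregnant female Wistar-derived rats dosed orally on days 9–12 of pregnancy, in sesame oil at 0.5 mL per 200 g body weight. Read-out was the percentage of resorptions.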

Experiment [2] has as its system Rattus norvegicus. Put plainly: Antifertility activity in Wistar rat assessed as inhibition of preimplantive gestation by measuring resorptions at 5 mg/kg, po administered in days 9 to 12 of pregnancy measured on day 21. The essentials:
as §1

Experiment [3] concerns Rattus norvegicus. Put plainly: Antifertility activity in Wistar rat assessed as inhibition of preimplantive gestation by measuring resorptions at 2.5 mg/kg, po administered in days 9 to 12 of pregnancy measured on day 21. The method in brief:
as §1

Experiment [4] concerns Rattus norvegicus. Put plainly: Antifertility activity in Wistar rat assessed as inhibition of preimplantive gestation by measuring resorptions at 20 mg/kg, po administered in days 9 to 12 of pregnancy measured on day 21. The essentials: as §1

Structures are written as SMILES.

`CC(=O)O[C@H]1CC[C@H]2[C@@H]3CC[C@H]4C/C(=N/Sc5ccc([N+](=O)[O-])cc5)CC[C@]4(C)[C@H]3CC[C@]12C`: the Activity with Rattus norvegicus [1] is listed as 7.5%.
For `C[C@]12CC/C(=N\Oc3ccc([N+](=O)[O-])cc3)C[C@@H]1CC[C@@H]1[C@@H]2CC[C@]2(C)C(=O)CC[C@@H]12`, the Activity with Rattus norvegicus [2] was 100%.
As to `C[C@]12CC[C@H]3[C@@H](CCC4=C/C(=N/Oc5ccc([N+](=O)[O-])cc5)CC[C@@]43C)[C@@H]1CC[C@@H]2O`, the Activity in the experiment with Rattus norvegicus [1] is 93.8%.
Still for that read-out and setting: the same measure for `C[C@]12CC/C(=N\Oc3ccc([N+](=O)[O-])cc3)C[C@@H]1CC[C@@H]1[C@@H]2CC[C@]2(C)[C@@H](N)CC[C@@H]12`: 2%.
In the case of `CC12CC[C@H]3[C@@H](CC[C@H]4C/C(=N/Oc5ccc([N+](=O)[O-])cc5)[C@H](Cl)C[C@@]43C)[C@@H]1CCC2=O` (single isomer, unassigned), the Activity in the experiment with Rattus norvegicus [3] is given as 100%.
As to `Cc1cc(O/N=C2\CC[C@@]3(C)[C@@H](CC[C@@H]4[C@@H]3CC[C@]3(C)[C@@H](O)CC[C@@H]43)C2)ccc1[N+](=O)[O-]`, in the experiment with Rattus norvegicus [1], the Activity is 13.1%.
Same read-out and setting: the same measure for `C[C@]12CC/C(=N\Oc3ccc([N+](=O)[O-])cc3[N+](=O)[O-])C[C@@H]1CC[C@@H]1[C@@H]2CC[C@]2(C)[C@@H](O)CC[C@@H]12`: 8.2%.
On the same count and under the same terms, for `CC(=O)O[C@H]1CC[C@H]2[C@@H]3CC[C@H]4C/C(=N/Oc5ccc([N+](=O)[O-])cc5)C[C@H](C)[C@]4(C)[C@H]3CC[C@]12C` the value was 5.8%.
As to `C[C@]12CC[C@H]3[C@@H](CCC4=C/C(=N/Oc5ccc([N+](=O)[O-])cc5[N+](=O)[O-])C=C[C@@]43C)[C@@H]1CC[C@@H]2O`, in the experiment on Rattus norvegicus [4], the Activity is listed as 92.6%.
Take `C[C@]12CC/C(=N\OCc3ccc(Br)c(O)c3)C[C@@H]1CC[C@@H]1[C@@H]2CC[C@]2(C)[C@@H](O)CC[C@@H]12`: the Activity with Rattus norvegicus [1] came to 8.8%.
On the same count and under the same terms, the same measure for `C[C@]12CC[C@H]3[C@@H](CC[C@H]4C/C(=N/Oc5ccc([N+](=O)[O-])cc5[N+](=O)[O-])CC[C@@H]43)[C@@H]1CC[C@@H]2O`: 16.4%; for `C[C@]12CC/C(=N\Oc3ccc([N+](=O)[O-])cc3)C[C@@H]1CC[C@@H]1[C@@H]2CC[C@@]2(C)[C@H]1CCC21SCCS1`: 4%; for `CC(=O)[C@H]1CC[C@H]2[C@@H]3CC[C@H]4C/C(=N/Oc5ccc([N+](=O)[O-])cc5)CC[C@]4(C)[C@H]3CC[C@]12C`: 4%.
Still for that read-out and setting: the same measure for `C[C@]12CC[C@H]3[C@@H](CCC4=C/C(=N/Oc5ccccc5[N+](=O)[O-])CC[C@@H]43)[C@@H]1CC[C@@H]2O`: 11.9%; for `C[C@]12CC/C(=N\Oc3ccc(C#N)cc3)C[C@@H]1CC[C@@H]1[C@@H]2CC[C@]2(C)[C@@H](O)CC[C@@H]12`: 12.9%.
As for `C[C@]12CC[C@H]3[C@@H](CCC4=C/C(=N/Oc5ccccn5)CC[C@@H]43)[C@@H]1CC[C@@H]2O`, the Activity with Rattus norvegicus [4] was found to be 100%.
As to `CC(=O)O[C@H]1CC[C@H]2[C@@H]3CCC4C/C(=N/Oc5ccc([N+](=O)[O-])cc5)C=C[C@]4(C)[C@H]3CC[C@]12C` (stereo partly drawn), the Activity in the experiment on Rattus norvegicus [1] was 2%.
As to `C[C@]12C[C@@H](Br)/C(=N\Oc3ccc([N+](=O)[O-])cc3)C[C@@H]1CC[C@@H]1[C@@H]2CC[C@]2(C)[C@@H](O)CC[C@@H]12`, in the experiment with Rattus norvegicus [3], the Activity is 100%.
Take `C[C@]12CC/C(=N\Oc3ccccc3)C[C@@H]1CC[C@@H]1[C@@H]2CC[C@]2(C)[C@@H](O)CC[C@@H]12`: the Activity in the experiment with Rattus norvegicus [1] was 1.9%.
The same measure, in the same setting: for `C[C@]1(O)CC[C@H]2[C@@H]3CC[C@H]4C/C(=N/Oc5ccc([N+](=O)[O-])cc5[N+](=O)[O-])CC[C@@H]4[C@H]3CC[C@@]21C` the value was 9.5%; for `C#C[C@]1(O)CC[C@H]2[C@@H]3CC[C@H]4C/C(=N/Oc5ccc([N+](=O)[O-])cc5)CC[C@]4(C)[C@H]3CC[C@@]21C`, 76.9%.
Same read-out and setting: for `C[C@@]12CCC[C@H]1[C@@H]1CC[C@H]3C/C(=N/Oc4ccc([N+](=O)[O-])cc4)CC[C@]3(C)[C@H]1CC2` the value was 0%.
The same measure, in the same setting: for `C[C@]12CC/C(=N\OCc3ccccc3)C[C@@H]1CC[C@@H]1[C@@H]2CC[C@]2(C)[C@@H](O)CC[C@@H]12` the value was 13.3%; for `C[C@]12CC/C(=N\Oc3ccccc3)C[C@H]1CC[C@@H]1[C@@H]2CC[C@]2(C)[C@@H](O)CC[C@@H]12`, 11.9%.
`C[C@]12CC/C(=N\Oc3ccc([N+](=O)[O-])cc3[N+](=O)[O-])C=C1CC[C@@H]1[C@@H]2CC[C@@]2(C)[C@H]1CC[C@]2(C)O`: in the experiment with Rattus norvegicus [4], the Activity was 2.2%.
Take `C[C@]12CC/C(=N\Oc3ccc([N+](=O)[O-])cc3)C[C@@H]1CC[C@@H]1[C@@H]2CC[C@@]2(C)[C@H]1CC[C@]2(C)O`: in the experiment with Rattus norvegicus [1], the Activity was determined as 14.7%.
On the same count and under the same terms, the same measure for `C[C@]12CC[C@H]3[C@@H](CCC4=C/C(=N/Oc5ccccc5)CC[C@@H]43)[C@@H]1CC[C@@H]2O`: 100%; for `C[C@]12CC[C@H]3[C@@H](CC[C@H]4C/C(=N/Oc5ccc([N+](=O)[O-])cc5)CC[C@@H]43)[C@@H]1CC[C@@H]2O`: 9.8%; for `CC(=O)O[C@H]1CC[C@H]2[C@@H]3CC[C@H]4CC(=O)CC[C@]4(C)[C@H]3CC[C@]12C`: 5%.
Turning to `C[C@]12CC[C@H]3[C@@H](CCC4=C/C(=N/Oc5ccc([N+](=O)[O-])cc5[N+](=O)[O-])CC[C@@H]43)[C@@H]1CC[C@@H]2O`, in the experiment with Rattus norvegicus [4], the Activity is 100%.
On to `C[C@]12CC/C(=N\Oc3ccc([N+](=O)[O-])cc3[N+](=O)[O-])C[C@H]1CC[C@@H]1[C@@H]2CC[C@]2(C)[C@@H](O)CC[C@@H]12`, for which the Activity with Rattus norvegicus [1] is 5.4%.
The same measure, in the same setting: for `C[C@]12CC[C@H]3[C@@H](CCC4=C/C(=N/Oc5ccc(C(F)(F)F)cc5)CC[C@@]43C)[C@@H]1CC[C@@H]2O` the value was 11.8%; for `C[C@]12CC/C(=N\Oc3ccc([N+](=O)[O-])cc3)C[C@H]1CC[C@@H]1[C@@H]2CC[C@]2(C)[C@@H](O)CC[C@@H]12`, 10.9%; for `C[C@]12CC/C(=N\Oc3ccc(C(F)(F)F)cc3)C[C@@H]1CC[C@@H]1[C@@H]2CC[C@]2(C)[C@@H](O)CC[C@@H]12`, 4.8%.
Regarding `C[C@]12C[C@@H](Br)/C(=N\Oc3ccc([N+](=O)[O-])cc3)C[C@@H]1CC[C@@H]1[C@@H]2CC[C@]2(C)C(=O)CC[C@@H]12`, the Activity in the experiment on Rattus norvegicus [3] worked out at 100%.
With `C[C@]12CC/C(=N\Oc3ccc([N+](=O)[O-])cn3)C[C@@H]1CC[C@@H]1[C@@H]2CC[C@]2(C)[C@@H](O)CC[C@@H]12`, the Activity in the experiment on Rattus norvegicus [1] amounted to 6%.
As for `C[C@]12CC[C@H]3[C@@H](CCC4=C/C(=N/Oc5ccc([N+](=O)[O-])cc5)CC[C@@H]43)[C@@H]1CC[C@@H]2O`, in the experiment with Rattus norvegicus [4], the Activity worked out at 63.9%.
Take `CC(=O)O[C@H]1CC[C@H]2[C@@H]3CC[C@H]4C/C(=N/Nc5ccc([N+](=O)[O-])cc5)CC[C@]4(C)[C@H]3CC[C@]12C`: the Activity in the experiment with Rattus norvegicus [1] came out at 7.7%.
The same measure, in the same setting: the same measure for `C[C@]12CC/C(=N\Oc3ccc([N+](=O)[O-])cc3)C[C@@H]1CC[C@@H]1[C@@H]2CC[C@]2(C)[C@@H](O[N+](=O)[O-])CC[C@@H]12`: 30.8%; for `C#C[C@]1(O)CC[C@H]2[C@@H]3CCC4=C/C(=N/Oc5ccc([N+](=O)[O-])cc5)CC[C@@H]4[C@H]3CC[C@@]21C`: 25%; for `Cc1cc([N+](=O)[O-])ccc1O/N=C1\CC[C@@]2(C)[C@@H](CC[C@@H]3[C@@H]2CC[C@]2(C)[C@@H](O)CC[C@@H]32)C1`: 5.7%.
As to `C[C@]12CC[C@H]3[C@@H](CCC4=C/C(=N/Oc5ccc([N+](=O)[O-])cc5)C=C[C@@]43C)[C@@H]1CC[C@@H]2O`, the Activity in the experiment on Rattus norvegicus [4] turned out to be 6%.
Consider `CC(=O)O[C@H]1CC[C@H]2[C@@H]3CC[C@H]4C/C(=N/Oc5ccccc5[N+](=O)[O-])CC[C@]4(C)[C@H]3CC[C@]12C`, for which the Activity in the experiment with Rattus norvegicus [1] was found to be 4%.
In the case of `C[C@]12CC/C(=N\Oc3ccc([N+](=O)[O-])cc3)C[C@@H]1CC[C@@H]1[C@@H]2CC[C@]2(C)[C@@H](O)CC[C@@H]12`, the Activity in the experiment on Rattus norvegicus [3] is recorded as 100%.
For the molecule `C[C@]12CC[C@H]3[C@@H](CCC4=C/C(=N/Oc5ccccn5)CC[C@@]43C)[C@@H]1CC[C@@H]2O`, the Activity in the experiment with Rattus norvegicus [1] is given as 75.9%.
Still for that read-out and setting: for `C[C@]12CC/C(=N\Oc3ccc([N+](=O)[O-])cc3Cl)C[C@@H]1CC[C@@H]1[C@@H]2CC[C@]2(C)[C@@H](O)CC[C@@H]12` the value was 5.8%.
Consider `CC(=O)O[C@H]1CC[C@H]2[C@@H]3CC[C@H]4C/C(=N/Oc5ccc([N+](=O)[O-])cc5)[C@H](Br)C[C@]4(C)[C@H]3CC[C@]12C`, for which, in the experiment on Rattus norvegicus [3], the Activity was 100%.
On to `C[C@]12CC/C(=N\Oc3ccccn3)C[C@@H]1CC[C@@H]1[C@@H]2CC[C@]2(C)[C@@H](O)CC[C@@H]12`, for which the Activity in the experiment with Rattus norvegicus [1] stood at 0%.
